Results from PMC8085964 (Pharmacology Research & Perspectives, 2021).
“Also recorded” adds a separate entry of the source. Values belong to the molecule of their own block, whether it stands above or below them.

How the values were obtained:
[1] = Clinical safety assessments; assay type: in vivo, healthy male participants (human); conditions: for tolerability: healthy participants, result in words
Procedure, shortened: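 Healthy young males (18–40 y, BMI 18–35) got a single oral test compound dose of 40 mg/kg by weight, then a 400 mg/day antiretroviral for 13 days under daily directly observed treatment. They stayed inpatient ≥24 h before and after dosing (days 1–3, 15–17). Vital signs were checked and adverse events or symptoms monitored. Examination, biochemistry, haematology, urinalysis and ECG were done at screening.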

[2] = Effect of efavirenz on R‐ and S‐PZQ pharmacokinetics; assay type: in vivo, healthy male participants (human); conditions: for AUCt0‐tlast, Geo Mean / C max, Geo Mean / Clearance/F, Geo Mean / Elimination rate constant, Geo Mean / Half‐Life, Geo Mean / T max, Geo Mean / V d/F, Geo Mean / AUCinf, Geo Mean: plasma
[3] = Effect of ritonavir on R‐ and S‐PZQ pharmacokinetics; assay type: in vivo, healthy male participants (human); conditions: for AUCt0‐tlast, Geo Mean / C max, Geo Mean / Elimination rate constant, Geo Mean / Half‐Life, Geo Mean / T max, Geo Mean / V d/F, Geo Mean / AUCinf, Geo Mean / Clearance/F, Geo Mean: plasma; for effect of ritonavir on pharmacokinetics: result in words
[4] = should be maintained for at least 4 h for efficacy; cited from earlier work
[5] = patients pre‐exposed to rifampicin; cited from earlier work
[6] = PZQ + Efavirenz (treatment): 40 mg/kg racemic PZQ after 400 mg efavirenz/day
[7] = PZQ alone (reference), single oral 40 mg/kg racemic PZQ, efavirenz arm
[8] = PZQ + Ritonavir (treatment): 40 mg/kg racemic PZQ after 100 mg ritonavir/day for 14 days
[9] = PZQ + Ritonavir (treatment): 40 mg/kg racemic PZQ after 100 mg ritonavir/day for 14 days, 40 mg/kg
[10] = PZQ alone (reference), single oral 40 mg/kg racemic PZQ, ritonavir arm
[11] = PZQ alone (reference), single oral 40 mg/kg racemic PZQ, ritonavir arm, 40 mg/kg

SMILES: CC(C)c1nc(CN(C)C(=O)N[C@H](C(=O)N[C@@H](Cc2ccccc2)C[C@H](O)[C@H](Cc2ccccc2)NC(=O)OCc2cncs2)C(C)C)cs1 [ritonavir]
tolerability [1]: generally well tolerated

AUCt0‐tlast, Geo Mean [2, 6]: 248.02 ng·h/mL
C max, Geo Mean [2, 6]: 104.32 ng/mL
Clearance/F, Geo Mean [2, 6]: 8449.32 L/h
Elimination rate constant, Geo Mean [2, 6]: 0.25 h⁻¹
Half‐Life, Geo Mean [2, 6]: 2.76 h
T max, Geo Mean [2, 6]: 1.64 h
V d/F, Geo Mean [2, 6]: 33637.78 L
AUCinf, Geo Mean ([2]; PZQ + Efavirenz (treatment): 40 mg/kg racemic PZQ after 400 mg efavirenz/day, 40 mg/kg): 281.43 ng·h/mL
AUCinf, Difference observed ([2]; PZQ + efavirenz vs PZQ alone): −74.36%
AUCinf, Treatment/reference GMR ([2]; PZQ + efavirenz vs PZQ alone): 23.20%
AUCt0‐tlast, Difference observed ([2]; PZQ + efavirenz vs PZQ alone): −76.90%
AUCt0‐tlast, Treatment/reference GMR ([2]; PZQ + efavirenz vs PZQ alone): 21.75%
C max, Difference observed ([2]; PZQ + efavirenz vs PZQ alone): −82.52%
C max, Treatment/reference GMR ([2]; PZQ + efavirenz vs PZQ alone): 21.21%
Clearance/F, Difference observed ([2]; PZQ + efavirenz vs PZQ alone): 546.74%
Elimination rate constant, Difference observed ([2]; PZQ + efavirenz vs PZQ alone): 3.45%
Half‐Life, Difference observed ([2]; PZQ + efavirenz vs PZQ alone): 17.63%
T max, Difference observed ([2]; PZQ + efavirenz vs PZQ alone): −18.22%
V d/F, Difference observed ([2]; PZQ + efavirenz vs PZQ alone): 280.92%
reduction in AUCinf (exposure) by efavirenz ([2]; PZQ + efavirenz vs PZQ alone): 4 fold
AUCinf, Geo Mean [2, 7]: 1213.15 ng·h/mL
AUCt0‐tlast, Geo Mean [2, 7]: 1140.41 ng·h/mL
C max, Geo Mean [2, 7]: 491.78 ng/mL
Clearance/F, Geo Mean [2, 7]: 1960.10 L/h
Elimination rate constant, Geo Mean [2, 7]: 0.26 h⁻¹
Half‐Life, Geo Mean [2, 7]: 2.66 h
T max, Geo Mean [2, 7]: 1.88 h
V d/F, Geo Mean [2, 7]: 7507.98 L
change in the T max when co‐administered with efavirenz ([2]; result in words): no change
AUCt0‐tlast, Geo Mean [3, 8]: 950.73 ng·h/mL
C max, Geo Mean [3, 8]: 354.34 ng/mL
Elimination rate constant, Geo Mean [3, 8]: 0.26 h⁻¹
Half‐Life, Geo Mean [3, 8]: 2.71 h
T max, Geo Mean [3, 8]: 1.53 h
V d/F, Geo Mean [3, 8]: 8772.21 L
AUCinf, Geo Mean [3, 9]: 1057.66 ng·h/mL
Clearance/F, Geo Mean [3, 9]: 2241.23 L/h
AUCinf, Difference observed ([3]; PZQ + ritonavir vs PZQ alone): 17.62%
AUCinf, Treatment/reference GMR ([3]; PZQ + ritonavir vs PZQ alone): 104.41%
AUCt0‐tlast, Difference observed ([3]; PZQ + ritonavir vs PZQ alone): 22.8%
AUCt0‐tlast, Treatment/reference GMR ([3]; PZQ + ritonavir vs PZQ alone): 107.06%
C max, Difference observed ([3]; PZQ + ritonavir vs PZQ alone): 13.70%
C max, Treatment/reference GMR ([3]; PZQ + ritonavir vs PZQ alone): 114.88%
Clearance/F, Difference observed ([3]; PZQ + ritonavir vs PZQ alone): 4.36%
Elimination rate constant, Difference observed ([3]; PZQ + ritonavir vs PZQ alone): 26.08%
Half‐Life, Difference observed ([3]; PZQ + ritonavir vs PZQ alone): −28.64%
T max, Difference observed ([3]; PZQ + ritonavir vs PZQ alone): −15.46%
V d/F, Difference observed ([3]; PZQ + ritonavir vs PZQ alone): −15.74%
AUCt0‐tlast, Geo Mean [3, 10]: 888.02 ng·h/mL
C max, Geo Mean [3, 10]: 308.44 ng/mL
Elimination rate constant, Geo Mean [3, 10]: 0.19 h⁻¹
Half‐Life, Geo Mean [3, 10]: 3.57 h
T max, Geo Mean [3, 10]: 1.69 h
V d/F, Geo Mean [3, 10]: 12034.61 L
AUCinf, Geo Mean [3, 11]: 1012.96 ng·h/mL
Clearance/F, Geo Mean [3, 11]: 2340.12 L/h
SMILES: O=C(C1CCCCC1)N1CC(=O)N2CCc3ccccc3[C@@H]2C1 [R‐Praziquantel]
effect of ritonavir on pharmacokinetics ([3]; PZQ + ritonavir vs PZQ alone, listed as R‐PZQ): no significant effect; also recorded: did not have a significant inhibitory effect

SMILES: O=C1Nc2ccc(Cl)cc2[C@@](C#CC2CC2)(C(F)(F)F)O1 [efavirenz]
participants with mild dizziness ([1]; efavirenz group, symptoms disappearing by day 5): 33%

SMILES: O=C(C1CCCCC1)N1CC(=O)N2CCc3ccccc3C2C1 (stereo not shown) [PZQ, praziquantel]
attainment of the MEC (1 µg/mL for at least 4 h) ([2]; PZQ with efavirenz, result in words): all participants failed to attain the MEC for more than the minimum 4 h
tolerability [1]: generally well tolerated
minimum effective concentration (MEC) [4]: 1 µg/mL
participants without detectable levels [5]: 7 out of 10

AUCinf, Geo Mean [2, 6]: 871.84 ng·h/mL
AUCt0‐tlast, Geo Mean [2, 6]: 826.17 ng·h/mL
C max, Geo Mean [2, 6]: 329.98 ng/mL
Clearance/F, Geo Mean [2, 6]: 2727.44 L/h
Elimination rate constant, Geo Mean [2, 6]: 0.35 h⁻¹
Half‐Life, Geo Mean [2, 6]: 2.00 h
T max, Geo Mean [2, 6]: 1.81 h
V d/F, Geo Mean [2, 6]: 7887.36 L
AUCinf, Difference observed ([2]; PZQ + efavirenz vs PZQ alone): −75.26%
AUCt0‐tlast, Difference observed ([2]; PZQ + efavirenz vs PZQ alone): −75.16%
AUCt0‐tlast, Treatment/reference GMR ([2]; PZQ + efavirenz vs PZQ alone): 15.26%
C max, Difference observed ([2]; PZQ + efavirenz vs PZQ alone): −76.85%
Clearance/F, Difference observed ([2]; PZQ + efavirenz vs PZQ alone): 950.27%
Elimination rate constant, Difference observed ([2]; PZQ + efavirenz vs PZQ alone): 11.76%
Half‐Life, Difference observed ([2]; PZQ + efavirenz vs PZQ alone): −15.83%
T max, Difference observed ([2]; PZQ + efavirenz vs PZQ alone): −25.48%
V d/F, Difference observed ([2]; PZQ + efavirenz vs PZQ alone): 757.72%
AUCt0‐tlast, Geo Mean [2, 7]: 5413.80 ng·h/mL
C max, Geo Mean [2, 7]: 1991.32 ng/mL
Clearance/F, Geo Mean [2, 7]: 419.40 L/h
Elimination rate constant, Geo Mean [2, 7]: 0.31 h⁻¹
Half‐Life, Geo Mean [2, 7]: 2.27 h
T max, Geo Mean [2, 7]: 2.42 h
V d/F, Geo Mean [2, 7]: 1373.82 L
AUCinf, Geo Mean ([2]; PZQ alone (reference), single oral 40 mg/kg racemic PZQ, efavirenz arm, 40 mg/kg): 5669.77 ng·h/mL
AUCinf, Geo Mean [3, 8]: 7291.05 ng·h/mL
AUCt0‐tlast, Geo Mean [3, 8]: 7083.71 ng·h/mL
Clearance/F, Geo Mean [3, 8]: 325.12 L/h
Elimination rate constant, Geo Mean [3, 8]: 0.38 h⁻¹
Half‐Life, Geo Mean [3, 8]: 1.81 h
T max, Geo Mean [3, 8]: 1.60 h
V d/F, Geo Mean [3, 8]: 847.06 L
C max, Geo Mean [3, 9]: 2336.96 ng/mL
AUCinf, Difference observed ([3]; PZQ + ritonavir vs PZQ alone): 69.84%
AUCinf, Treatment/reference GMR ([3]; PZQ + ritonavir vs PZQ alone): 175.49%
AUCt0‐tlast, Difference observed ([3]; PZQ + ritonavir vs PZQ alone): 71.88%
AUCt0‐tlast, Treatment/reference GMR ([3]; PZQ + ritonavir vs PZQ alone): 178.30%
C max, Difference observed ([3]; PZQ + ritonavir vs PZQ alone): 88.41%
Clearance/F, Difference observed ([3]; PZQ + ritonavir vs PZQ alone): −44.37%
Elimination rate constant, Difference observed ([3]; PZQ + ritonavir vs PZQ alone): 34.38%
Half‐Life, Difference observed ([3]; PZQ + ritonavir vs PZQ alone): −19.25%
T max, Difference observed ([3]; PZQ + ritonavir vs PZQ alone): −24.58%
V d/F, Difference observed ([3]; PZQ + ritonavir vs PZQ alone): −55.79%
effect of ritonavir on pharmacokinetics ([3]; PZQ + ritonavir vs PZQ alone): significant effect
AUCinf, Geo Mean [3, 10]: 4154.79 ng·h/mL
AUCt0‐tlast, Geo Mean [3, 10]: 3972.89 ng·h/mL
Clearance/F, Geo Mean [3, 10]: 570.54 L/h
Elimination rate constant, Geo Mean [3, 10]: 0.31 h⁻¹
Half‐Life, Geo Mean [3, 10]: 2.25 h
T max, Geo Mean [3, 10]: 2.20 h
V d/F, Geo Mean [3, 10]: 1847.59 L
C max, Geo Mean [3, 11]: 1174.93 ng/mL
SMILES: O=C(C1CCCCC1)N1CC(=O)N2CCc3ccccc3[C@H]2C1 [S‐Praziquantel]
